Laboratory results: ChEMBL document CHEMBL5108089, “Structure-based discovery of potent inhibitors of Axl: design, synthesis, and biological evaluation” (RSC Med Chem, 2022)
The source made the active and inactive calls. The rule behind the calls is not given here.

Experiments:
[1] = Half-life in Sprague-Dawley rat at 1 mg/kg, iv measured upto 24 hrs by LC-MS/MS analysis; type: ADME, organism-based; conditions: in vivo
KU812 cell line = test: Antiproliferative activity against human KU812 cells assessed as inhibition of cell growth incubated for 72 hrs by CCK-8 assay; type: functional
In short: (§1)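 Plated at 10000 cells/well. Dose series topped at 10 uM for test compound and at 1 uM for the staurosporine reference. Read-outs were CC50 and maximum % inhibition.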

[2] = AUC (0 to last) in Sprague-Dawley rat at 5 mg/kg, po measured upto 24 hrs by LC-MS/MS analysis; type: ADME, organism-based; parameters: dose 5 mg/kg, time < 24 hrs, route po; conditions: in vivo
HEL 92.1.7 = test: Antiproliferative activity against human HEL 92.1.7 cells assessed as inhibition of cell growth incubated for 72 hrs by CCK-8 assay; type: functional
In short: (§2)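 8000 cells/well. Test compound was serially diluted from a 10 uM top concentration and staurosporine from 1 uM. CC50 and maximum % inhibition are reported.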

[3] = target: Hepatocyte growth factor receptor (Homo sapiens) (UniProt P08581); test: Inhibition of Met (unknown origin) at 1 uM relative to control
Sequence of Hepatocyte growth factor receptor (Homo sapiens) (P08581 whole entry): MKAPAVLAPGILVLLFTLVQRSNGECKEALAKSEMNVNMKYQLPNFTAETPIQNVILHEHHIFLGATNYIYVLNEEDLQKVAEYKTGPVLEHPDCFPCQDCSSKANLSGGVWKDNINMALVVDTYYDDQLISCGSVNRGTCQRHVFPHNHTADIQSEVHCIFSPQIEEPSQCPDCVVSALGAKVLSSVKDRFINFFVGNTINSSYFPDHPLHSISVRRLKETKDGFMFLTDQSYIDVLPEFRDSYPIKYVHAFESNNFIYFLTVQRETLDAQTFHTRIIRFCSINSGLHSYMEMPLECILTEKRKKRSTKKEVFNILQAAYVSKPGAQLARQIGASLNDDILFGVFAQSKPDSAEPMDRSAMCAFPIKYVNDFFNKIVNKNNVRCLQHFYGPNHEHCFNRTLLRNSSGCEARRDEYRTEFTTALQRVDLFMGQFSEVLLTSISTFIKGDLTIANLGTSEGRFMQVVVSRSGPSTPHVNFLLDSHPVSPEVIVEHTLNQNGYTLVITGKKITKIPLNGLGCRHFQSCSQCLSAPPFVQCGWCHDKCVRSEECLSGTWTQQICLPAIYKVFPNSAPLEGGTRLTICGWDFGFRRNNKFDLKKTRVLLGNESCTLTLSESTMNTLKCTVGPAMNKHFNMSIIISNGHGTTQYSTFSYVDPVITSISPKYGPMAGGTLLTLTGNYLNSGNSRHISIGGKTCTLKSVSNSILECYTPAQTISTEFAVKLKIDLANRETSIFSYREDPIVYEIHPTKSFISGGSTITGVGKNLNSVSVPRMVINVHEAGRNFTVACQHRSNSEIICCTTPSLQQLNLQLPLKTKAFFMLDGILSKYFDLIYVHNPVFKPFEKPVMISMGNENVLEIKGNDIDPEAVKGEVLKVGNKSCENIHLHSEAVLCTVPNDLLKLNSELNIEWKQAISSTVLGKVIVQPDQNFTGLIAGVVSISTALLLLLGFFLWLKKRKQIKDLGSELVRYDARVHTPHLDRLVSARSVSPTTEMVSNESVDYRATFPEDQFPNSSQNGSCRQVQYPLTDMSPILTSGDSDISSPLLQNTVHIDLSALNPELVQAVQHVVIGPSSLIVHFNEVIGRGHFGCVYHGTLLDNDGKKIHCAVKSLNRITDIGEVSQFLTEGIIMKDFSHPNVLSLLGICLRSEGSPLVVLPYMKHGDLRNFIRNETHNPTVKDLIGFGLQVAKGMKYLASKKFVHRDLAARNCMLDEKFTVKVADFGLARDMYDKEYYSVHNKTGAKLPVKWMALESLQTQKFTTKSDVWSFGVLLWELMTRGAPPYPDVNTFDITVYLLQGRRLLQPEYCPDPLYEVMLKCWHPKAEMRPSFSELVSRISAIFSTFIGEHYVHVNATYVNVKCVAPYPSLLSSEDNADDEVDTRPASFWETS

A-375 = test: Antiproliferative activity against human A-375 cells assessed as inhibition of cell growth incubated for 72 hrs by CCK-8 assay; type: functional
ASPC1 = test: Antiproliferative activity against human ASPC1 cells assessed as inhibition of cell growth incubated for 72 hrs by CCK-8 assay; type: functional
In short: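 5000 cells/well. Test compound was titrated from 10 uM and staurosporine control from 1 uM. Values are CC50 and maximum % inhibition.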

[4] = target: Aurora kinase A (Homo sapiens) (UniProt O14965); test: Inhibition of Aurora A (unknown origin) at 1 uM
Sequence of Aurora kinase A (Homo sapiens) (O14965 whole entry): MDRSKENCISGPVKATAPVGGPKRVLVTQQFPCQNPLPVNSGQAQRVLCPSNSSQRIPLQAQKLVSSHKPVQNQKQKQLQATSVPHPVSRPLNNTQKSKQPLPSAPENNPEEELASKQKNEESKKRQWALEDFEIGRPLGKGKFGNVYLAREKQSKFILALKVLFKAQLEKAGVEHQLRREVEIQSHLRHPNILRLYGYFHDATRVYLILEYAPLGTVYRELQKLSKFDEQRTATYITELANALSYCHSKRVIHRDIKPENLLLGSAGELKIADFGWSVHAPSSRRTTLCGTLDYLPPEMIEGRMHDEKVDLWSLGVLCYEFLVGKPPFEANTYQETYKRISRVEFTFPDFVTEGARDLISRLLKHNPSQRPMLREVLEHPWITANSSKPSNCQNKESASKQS

KYSE-510 = test: Antiproliferative activity against human KYSE-510 cells assessed as inhibition of cell growth incubated for 72 hrs by CCK-8 assay; type: functional
SNU-5 = test: Antiproliferative activity against human SNU-5 cells assessed as inhibition of cell growth incubated for 72 hrs by CCK-8 assay; type: functional; in short: as §1
[5] = Cmax in Sprague-Dawley rat at 5 mg/kg, po measured upto 24 hrs by LC-MS/MS analysis; type: ADME, organism-based; parameters: dose 5 mg/kg, time < 24 hrs, route po; conditions: in vivo
MSTO-211H = test: Antiproliferative activity against human MSTO-211H cells assessed as inhibition of cell growth incubated for 72 hrs by CCK-8 assay; type: functional
[6] = Clearance in Sprague-Dawley rat at 1 mg/kg, iv measured upto 24 hrs by LC-MS/MS analysis; type: ADME, organism-based; conditions: in vivo
HCC827 = test: Antiproliferative activity against human HCC827 cells assessed as inhibition of cell growth incubated for 72 hrs by CCK-8 assay; type: functional
[7] = target: Receptor-type tyrosine-protein kinase FLT3 (Homo sapiens) (UniProt P36888); test: Inhibition of Flt3 (unknown origin) at 1 uM
Sequence of Receptor-type tyrosine-protein kinase FLT3 (Homo sapiens) (P36888 whole entry): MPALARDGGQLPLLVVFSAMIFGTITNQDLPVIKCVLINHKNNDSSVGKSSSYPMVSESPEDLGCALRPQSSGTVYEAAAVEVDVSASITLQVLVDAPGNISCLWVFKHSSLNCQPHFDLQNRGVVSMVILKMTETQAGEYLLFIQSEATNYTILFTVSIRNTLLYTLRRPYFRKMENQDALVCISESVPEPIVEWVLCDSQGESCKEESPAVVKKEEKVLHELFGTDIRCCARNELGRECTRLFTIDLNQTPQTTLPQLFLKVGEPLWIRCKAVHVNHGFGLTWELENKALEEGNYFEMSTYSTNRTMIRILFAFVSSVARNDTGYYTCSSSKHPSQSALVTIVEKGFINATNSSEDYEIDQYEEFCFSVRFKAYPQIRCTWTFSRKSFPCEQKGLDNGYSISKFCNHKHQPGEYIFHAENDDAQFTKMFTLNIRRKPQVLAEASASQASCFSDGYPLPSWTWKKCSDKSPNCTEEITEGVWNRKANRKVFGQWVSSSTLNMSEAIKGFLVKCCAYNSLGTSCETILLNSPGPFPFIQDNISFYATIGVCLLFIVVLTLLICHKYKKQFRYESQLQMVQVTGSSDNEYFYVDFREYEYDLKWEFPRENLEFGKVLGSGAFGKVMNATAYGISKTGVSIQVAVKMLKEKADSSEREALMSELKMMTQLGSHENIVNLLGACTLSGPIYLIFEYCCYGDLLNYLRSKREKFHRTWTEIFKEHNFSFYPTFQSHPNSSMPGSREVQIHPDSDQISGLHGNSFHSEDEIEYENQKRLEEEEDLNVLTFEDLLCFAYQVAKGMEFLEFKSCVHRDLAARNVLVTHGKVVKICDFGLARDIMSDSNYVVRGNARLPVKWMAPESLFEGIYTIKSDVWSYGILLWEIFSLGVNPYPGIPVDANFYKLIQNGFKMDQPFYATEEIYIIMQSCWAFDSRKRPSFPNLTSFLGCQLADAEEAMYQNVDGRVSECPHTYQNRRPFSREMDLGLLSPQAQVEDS

Hep 3B2 = test: Antiproliferative activity against human Hep 3B2.1-7 cells assessed as inhibition of cell growth incubated for 72 hrs by CCK-8 assay; type: functional; conditions: Hep3B
[8] = Antiproliferative activity against human NCI-H1954 cells assessed as inhibition of cell growth incubated for 72 hrs by CCK-8 assay; type: functional
143B = test: Antiproliferative activity against human 143B cells assessed as inhibition of cell growth incubated for 72 hrs by CCK-8 assay; type: functional
Raji = test: Antiproliferative activity against human Raji cells assessed as inhibition of cell growth incubated for 72 hrs by CCK-8 assay; type: functional; in short: as §2
NAMALVA = test: Antiproliferative activity against human NAMALVA cells assessed as inhibition of cell growth incubated for 72 hrs by CCK-8 assay; type: functional; in short: as §1
[9] = Intrinsic clearance in rat; type: ADME
A549 = test: Antiproliferative activity against human A549 cells assessed as inhibition of cell growth incubated for 72 hrs by CCK-8 assay; type: functional
U-87 MG = test: Antiproliferative activity against human U87 cells assessed as inhibition of cell growth incubated for 72 hrs by CCK-8 assay; type: functional, U-87MG ATCC
CAL-27 = test: Antiproliferative activity against human CAL-27 cells assessed as inhibition of cell growth incubated for 72 hrs by CCK-8 assay; type: functional
[10] = Cmax in Sprague-Dawley rat at 1 mg/kg, iv measured upto 24 hrs by LC-MS/MS analysis; type: ADME, organism-based; parameters: time < 24 hrs, dose 1 mg/kg, route iv; conditions: in vivo
FaDu = test: Antiproliferative activity against human FaDu cells assessed as inhibition of cell growth incubated for 72 hrs by CCK-8 assay; type: functional
CAKI-1 = test: Antiproliferative activity against human CAKI-1 cells assessed as inhibition of cell growth incubated for 72 hrs by CCK-8 assay; type: functional
[11] = Metabolic stability in rat liver microsomes assessed as half-life preincubated for 10 mins followed by NADPH addition and measured upto 60 mins by LC-MS/MS analysis; type: ADME, Microsome; conditions: time < 70 min
[12] = target: Vascular endothelial growth factor receptor 2 (Homo sapiens) (UniProt P35968); test: Inhibition of KDR (unknown origin) at 1 uM relative to control
Sequence of Vascular endothelial growth factor receptor 2 (Homo sapiens) (P35968 whole entry): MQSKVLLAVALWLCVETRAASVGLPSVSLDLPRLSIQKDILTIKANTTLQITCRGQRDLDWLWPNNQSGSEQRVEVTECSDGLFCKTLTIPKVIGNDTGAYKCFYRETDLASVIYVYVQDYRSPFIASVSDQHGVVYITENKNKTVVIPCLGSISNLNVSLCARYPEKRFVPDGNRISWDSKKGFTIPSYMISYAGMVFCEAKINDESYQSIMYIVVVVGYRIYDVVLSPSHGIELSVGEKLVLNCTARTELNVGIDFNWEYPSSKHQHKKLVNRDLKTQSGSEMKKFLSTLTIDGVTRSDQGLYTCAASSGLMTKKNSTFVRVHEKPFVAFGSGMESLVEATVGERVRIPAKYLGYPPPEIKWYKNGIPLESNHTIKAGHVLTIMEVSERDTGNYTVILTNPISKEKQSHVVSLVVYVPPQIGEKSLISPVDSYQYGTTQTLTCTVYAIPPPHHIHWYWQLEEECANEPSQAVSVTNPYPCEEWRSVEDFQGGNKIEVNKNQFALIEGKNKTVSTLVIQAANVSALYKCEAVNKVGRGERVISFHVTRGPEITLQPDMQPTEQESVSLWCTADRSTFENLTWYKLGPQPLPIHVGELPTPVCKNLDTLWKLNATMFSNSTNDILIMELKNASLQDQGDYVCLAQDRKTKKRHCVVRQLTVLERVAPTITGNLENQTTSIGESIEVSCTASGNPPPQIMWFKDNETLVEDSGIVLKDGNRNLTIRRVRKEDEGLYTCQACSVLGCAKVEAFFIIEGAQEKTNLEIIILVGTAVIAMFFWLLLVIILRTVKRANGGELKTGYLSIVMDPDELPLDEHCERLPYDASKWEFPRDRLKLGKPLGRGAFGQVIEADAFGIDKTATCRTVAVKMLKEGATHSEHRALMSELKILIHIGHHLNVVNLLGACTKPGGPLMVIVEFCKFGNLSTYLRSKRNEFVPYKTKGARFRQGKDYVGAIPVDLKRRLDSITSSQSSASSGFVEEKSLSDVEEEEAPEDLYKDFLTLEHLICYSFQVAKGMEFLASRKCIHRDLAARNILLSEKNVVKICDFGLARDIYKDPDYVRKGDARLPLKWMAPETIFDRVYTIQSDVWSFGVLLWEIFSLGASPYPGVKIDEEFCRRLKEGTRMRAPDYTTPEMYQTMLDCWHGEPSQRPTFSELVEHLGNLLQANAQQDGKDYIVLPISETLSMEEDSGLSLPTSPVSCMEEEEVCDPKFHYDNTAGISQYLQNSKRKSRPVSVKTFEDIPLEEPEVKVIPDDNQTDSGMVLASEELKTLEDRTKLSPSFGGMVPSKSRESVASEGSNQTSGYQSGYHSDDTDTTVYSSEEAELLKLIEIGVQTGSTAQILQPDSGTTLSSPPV

HepG2 = test: Antiproliferative activity against human HepG2 cells assessed as inhibition of cell growth incubated for 72 hrs by CCK-8 assay; type: functional
HT-29 = test: Antiproliferative activity against human HT-29 cells assessed as inhibition of cell growth incubated for 72 hrs by CCK-8 assay; type: functional
PC-3 = test: Antiproliferative activity against human PC-3 cells assessed as inhibition of cell growth incubated for 72 hrs by CCK-8 assay; type: functional
[13] = Metabolic stability in human liver microsomes assessed as intrinsic clearance preincubated for 10 mins followed by NADPH addition and measured upto 60 mins by LC-MS/MS analysis; type: ADME, Microsome; conditions: time < 70 min, read-out: CLH
[14] = AUC (0 to last) in Sprague-Dawley rat at 1 mg/kg, iv measured upto 24 hrs by LC-MS/MS analysis; type: ADME, organism-based; parameters: dose 1 mg/kg, time < 24 hrs, route iv; conditions: in vivo
[15] = Metabolic stability in human liver microsomes assessed as half-life preincubated for 10 mins followed by NADPH addition and measured upto 60 mins by LC-MS/MS analysis; type: ADME, Microsome; conditions: time < 70 min
SW-620 = test: Antiproliferative activity against human SW620 cells assessed as inhibition of cell growth incubated for 72 hrs by CCK-8 assay; type: functional
BXPC-3 = test: Antiproliferative activity against human BXPC-3 cells assessed as inhibition of cell growth incubated for 72 hrs by CCK-8 assay; type: functional
NCI-H2052 = test: Antiproliferative activity against human NCI-H2052 cells assessed as inhibition of cell growth incubated for 72 hrs by CCK-8 assay; type: functional
T-24 = test: Antiproliferative activity against human T24 cells assessed as inhibition of cell growth incubated for 72 hrs by CCK-8 assay; type: functional
MCF7 = test: Antiproliferative activity against human MCF7 cells assessed as inhibition of cell growth incubated for 72 hrs by CCK-8 assay; type: functional
MOLM-13 = test: Antiproliferative activity against human MOLM-13 cells assessed as inhibition of cell growth incubated for 72 hrs by CCK-8 assay; type: functional
[16] = Metabolic stability in rat liver microsomes assessed as intrinsic clearance preincubated for 10 mins followed by NADPH addition and measured upto 60 mins by LC-MS/MS analysis; type: ADME, Microsome; conditions: time < 70 min, read-out: CLH
OVCAR-3 = test: Antiproliferative activity against human OVCAR-3 cells assessed as inhibition of cell growth incubated for 72 hrs by CCK-8 assay; type: functional

SMILES: CC(C)n1cnc(-c2ccccc2Nc2nc(Nc3ccc(N(C)C4CCN(C)CC4)cc3)ncc2Cl)n1
- half-life [1]: 6.6 h
- CC50 (KU812 cell line): 233 nM
- AUClast [2]: 1180 ng·h/mL
- CC50 (HEL 92.1.7): 457 nM
- inhibition [3]: 70%
- CC50 (A-375): 23900 nM
- CC50 (ASPC1): 755 nM
- inhibition [4]: Active
- CC50 (KYSE-510): 117 nM
- CC50 (SNU-5): 356 nM
- Cmax [5]: 83.9 ng/mL
- CC50 (MSTO-211H): 451 nM
- clearance [6]: 36.7 mL/min/kg
- CC50 (HCC827): 2050 nM
- inhibition [7]: Active
- CC50 (Hep 3B2): 81.2 nM
- CC50 [8]: 1210 nM
- CC50 (143B): 1340 nM
- CC50 (Raji): 4560 nM
- CC50 (NAMALVA): 494 nM
- CLint scaled [9]: 33.9 mL/min/kg
- CC50 (A549): 293 nM
- CC50 (U-87 MG): 3010 nM
- CC50 (CAL-27): 107 nM
- Cmax [10]: 56.3 ng/mL
- CC50 (FaDu): 79.8 nM
- CC50 (CAKI-1): 493 nM
- half-life [11]: 0.472 h
- inhibition [12]: 70%
- CC50 (HepG2): 352 nM
- CC50 (HT-29): 504 nM
- CC50 (PC-3): 5590 nM
- CLint scaled [13]: 28.7 mL/min/kg
- AUClast [14]: 422 ng·h/mL
- half-life [15]: 1.01 h
- CC50 (SW-620): 349 nM
- CC50 (BXPC-3): 382 nM
- CC50 (NCI-H2052): 1180 nM
- CC50 (T-24): 933 nM
- CC50 (MCF7): 5190 nM
- CC50 (MOLM-13): 206 nM
- CLint scaled [16]: 87.7 mL/min/kg
- CC50 (OVCAR-3): 224 nM
